{"source": "PubChem BioAssay AID493226", "about": "(Broad Institute, 2011)", "key": {"[1]": {"assay": "breast cancer stem cell viability inhibitors – luminescence, dry powder, set 2, dose response (AID 493226)", "settings": "HMLE_shECad viability, CellTiter-Glo luminescence, 72 h; at 30 µM (top of the series)", "procedure,_shortened": "(§1)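 Material: HMLE cells with stable E-cadherin knockdown (HMLE_shECad), EMT-induced CSC model; Amount: 2000 cells/well; Medium: serum-free CSC screening medium; Dosing: 100 nL compound per well by pin transfer; Schedule: ≥4 h attachment, ~72 h compound exposure, 37 °C; Technique: CellTiter-Glo luminescence.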"}, "[2]": {"system": "HMLE_shECad viability, CellTiter-Glo luminescence, 72 h", "assay": "breast cancer stem cell viability inhibitors – luminescence, dry powder, set 2, dose response (AID 493226)", "procedure,_shortened": "as §1"}}, "note": "“And” between values parts separate entries of the source, which are not always exact repeats. Identical values can stand only once. Records with an inconclusive call do not appear. The source made the active and inactive calls.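 How the source made its calls: active means every repeat test active, with falling cell-viability signal and fitted midpoint potency at most ten times the top dose; inconclusive means tests disagree, flat partial drop, or a poor curve fit; inactive means every test flat, too weak, or rising.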", "data": [{"compound": "O=C(C#Cc1ccccc1)NC1=NCCS1", "values": [{"measurement": "activity change, negative = inhibition", "setting": "[1]", "result": "3.65% (inactive)"}]}, {"compound": "O=C(COc1ccccc1F)N/N=C/c1ccc[nH]1", "values": [{"measurement": "activity change, negative = inhibition", "setting": "[1]", "result": "3.8% (inactive)"}]}, {"compound": "O=C(O)c1ccc(COc2ccccc2)o1", "values": [{"measurement": "activity change, negative = inhibition", "setting": "[1]", "result": "-1.91% (inactive)"}]}, {"compound": "O=C(CCc1ccccc1)NC1=NCCS1", "values": [{"measurement": "activity change, negative = inhibition", "setting": "[1]", "result": "-2.41% (inactive)"}]}, {"compound": "COc1ccc(OC)c(/C=C/C(=O)NC2=NCCS2)c1", "values": [{"measurement": "activity change, negative = inhibition", "setting": "[1]", "result": "4.36% (inactive)"}]}, {"compound": "O=C(NC1CCCC1)c1ccc(COc2ccccc2)o1", "values": [{"measurement": "activity change, negative = inhibition", "setting": "[1]", "result": "-15.7% (inactive)"}]}, {"compound": "CC(C)c1ccc(/C=C/C(=O)O)cc1", "values": [{"measurement": "activity change, negative = inhibition", "setting": "[1]", "result": "4.33% (inactive)"}]}, {"compound": "O=Cc1ccc[nH]1", "values": [{"measurement": "activity change, negative = inhibition", "setting": "[1]", "result": "-5.79% (inactive)"}]}, {"compound": "CC(C)c1ccc(/C=C/C(=O)NC2=NCCS2)cc1", "values": [{"measurement": "AC50", "setting": "[2]", "result": 0.839, "unit": "µM"}]}, {"compound": "CCN(CC)C(=O)/C=C/c1ccc(C(C)C)cc1", "values": [{"measurement": "activity change, negative = inhibition", "setting": "[1]", "result": "-2.71% (inactive)"}]}, {"compound": "Cc1ccccc1/C=C/C(=O)NC1=NCCS1", "values": [{"measurement": "activity change, negative = inhibition", "setting": "[1]", "result": "-11.7% (inactive)"}]}, {"compound": "CC(C)(C)c1ccc2c(c1)OC(C(=O)N/N=C/c1ccc[nH]1)CO2", "note": "(stereo not given)", "values": [{"measurement": "AC50", "setting": "[2]", "result": "2.52 µM and 2.79 µM"}]}, {"compound": "O=C(N/N=C/c1ccc[nH]1)C1Cc2ccccc2O1", "note": "(stereo not given)", "values": [{"measurement": "activity change, negative = inhibition", "setting": "[1]", "result": "12.7% (inactive)"}]}, {"compound": "Cc1csc(NC(=O)c2ccc(COc3ccccc3)o2)n1", "values": [{"measurement": "AC50", "setting": "[2]", "result": 1.18, "unit": "µM"}]}, {"compound": "Cc1ccccc1NCC(=O)N/N=C/c1ccc[nH]1", "values": [{"measurement": "activity change, negative = inhibition", "setting": "[1]", "result": "-14.1% (inactive)"}]}, {"compound": "O=C(COc1cc(Cl)ccc1Cl)N/N=C/c1ccc[nH]1", "values": [{"measurement": "AC50", "setting": "[2]", "result": 3.39, "unit": "µM"}]}, {"compound": "O=C(COc1ccc(Cl)cc1Cl)N/N=C/c1cnc[nH]1", "values": [{"measurement": "activity change, negative = inhibition", "setting": "[1]", "result": "3.31% (inactive)"}]}, {"compound": "O=C(COc1ccc(Cl)cc1Cl)N/N=C/c1cccs1", "values": [{"measurement": "activity change, negative = inhibition", "setting": "[1]", "result": "-4.9% (inactive)"}]}, {"compound": "Cc1cc(Cl)ccc1OCC(=O)N/N=C/c1ccc[nH]1", "values": [{"measurement": "AC50", "setting": "[2]", "result": 2.89, "unit": "µM"}]}, {"compound": "O=C(COc1ccc(Cl)cc1Cl)N/N=C/c1ccco1", "values": [{"measurement": "activity change, negative = inhibition", "setting": "[1]", "result": "-7.8% (inactive)"}]}, {"compound": "Cc1c(C(=O)NC2=NCCS2)oc2ccccc12", "values": [{"measurement": "activity change, negative = inhibition", "setting": "[1]", "result": "-22.6% (inactive)"}]}, {"compound": "Cc1cc(C)c(/C=N/NC(=O)COc2ccc(Cl)cc2Cl)[nH]1", "values": [{"measurement": "AC50", "setting": "[2]", "result": 12.6, "unit": "µM"}]}, {"compound": "O=C(COc1ccc(Cl)cc1Cl)N/N=C/c1ccc[nH]1", "values": [{"measurement": "AC50", "setting": "[2]", "result": "2.38 µM and 3.33 µM"}]}, {"compound": "O=C(COc1ccc(F)cc1Cl)N/N=C/c1ccc[nH]1", "values": [{"measurement": "AC50", "setting": "[2]", "result": 8.88, "unit": "µM"}]}, {"compound": "C/C(=N\\NC(=O)COc1ccc(Cl)cc1Cl)c1ccc[nH]1", "values": [{"measurement": "activity change, negative = inhibition", "setting": "[1]", "result": "-10.8% (inactive)"}]}, {"compound": "CC(C)c1ccc(/C=C/C(=O)Nc2ccccc2)cc1", "values": [{"measurement": "AC50", "setting": "[2]", "result": 3.44, "unit": "µM"}]}, {"compound": "CN(C)c1ccc(/C=C/C(=O)NC2=NCCS2)cc1", "values": [{"measurement": "AC50", "setting": "[2]", "result": 27.3, "unit": "µM"}]}, {"compound": "O=C(/C=C/c1cc(Cl)ccc1Cl)NC1=NCCS1", "values": [{"measurement": "activity change, negative = inhibition", "setting": "[1]", "result": "-13.1% (inactive)"}]}, {"compound": "NNC(=O)COc1ccc(Cl)cc1Cl", "values": [{"measurement": "activity change, negative = inhibition", "setting": "[1]", "result": "-13% (inactive)"}]}, {"compound": "COc1cc(/C=C/C(=O)NC2=NCCS2)cc(OC)c1OC", "values": [{"measurement": "activity change, negative = inhibition", "setting": "[1]", "result": "0.693% (inactive)"}]}, {"compound": "Cc1ccc(/C=N/NC(=O)COc2ccc(Cl)cc2Cl)[nH]1", "values": [{"measurement": "AC50", "setting": "[2]", "result": 14.3, "unit": "µM"}]}, {"compound": "O=C(/C=C/c1ccc(Cl)c(Cl)c1)NC1=NCCS1", "values": [{"measurement": "activity change, negative = inhibition", "setting": "[1]", "result": "8.35% (inactive)"}]}, {"compound": "COc1ccc(/C=C/C(=O)NC2=NCCS2)c(OC)c1", "values": [{"measurement": "AC50", "setting": "[2]", "result": 9.45, "unit": "µM"}]}, {"compound": "Cc1csc(NC(=O)/C=C/c2ccc(C(C)C)cc2)n1", "values": [{"measurement": "AC50", "setting": "[2]", "result": 3.29, "unit": "µM"}]}, {"compound": "O=C(COc1ccc(Cl)cc1)N/N=C/c1ccc[nH]1", "values": [{"measurement": "AC50", "setting": "[2]", "result": 22.5, "unit": "µM"}]}, {"compound": "CC(=O)Oc1ccc(/C=C/C(=O)NC2=NCCS2)cc1", "values": [{"measurement": "activity change, negative = inhibition", "setting": "[1]", "result": "-16.2% (inactive)"}]}, {"compound": "O=C(N/N=C/c1ccc[nH]1)c1cc2ccccc2o1", "values": [{"measurement": "AC50", "setting": "[2]", "result": 6.33, "unit": "µM"}]}, {"compound": "O=C(NC1=NCCS1)c1cc2ccccc2[nH]1", "values": [{"measurement": "activity change, negative = inhibition", "setting": "[1]", "result": "-16.7% (inactive)"}]}, {"compound": "CCNC(=O)/C=C/c1ccc(C(C)C)cc1", "values": [{"measurement": "activity change, negative = inhibition", "setting": "[1]", "result": "0.062% (inactive)"}]}, {"compound": "O=C(COc1c(Cl)cc(Cl)cc1Cl)N/N=C/c1ccc[nH]1", "values": [{"measurement": "AC50", "setting": "[2]", "result": 1.16, "unit": "µM"}]}]}
